Assay outcomes deposited in PubChem by several laboratories.
Hits are enriched below; roughly 9.4% of the tested compounds scored in any of these assays.
Beta apoptosis = blocks beta cell apoptosis | INS-1E cytokine-induced death, ATP luminescence, 48 h; percent of positive-control rescue, neutral wells zero | protection from apoptosis, % (no concentration beside the values) | 300,000 tested, 0.8% active | AID 435005;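 active = Every replicate reaches about 75%, or at least half do and their mean reaches it too, limit read from the data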;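 also: higher means more ATP so stronger rescue from cytokine killing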
SKKanGAS inh = inhibitors of SKKanGAS S. pyogenes growth in kanamycin (SK-promoter or general growth effect). BacTiter-Glo, 6 h. inhibition, % at 7.5 µM. 300,000 tested, 1.3% active;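 active = mean replicate score, as percent of positive control median, at least 50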;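 also: strain carries kanamycin resistance gene driven by streptokinase promoter and grows in 40 µg/ml kanamycin; loss of luminescence reflects streptokinase promoter inhibition or plain growth inhibition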
Lmaj promast = inhibitors of Leishmania major promastigote growth. Leishmania major promastigotes, resazurin fluorescence viability. inhibition, % at 10 µM. 200,000 tested, 9% active. AID 1063; in the data active = inhibition above about 50%;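 also: promastigotes grown with compound for 44 hours at 28 °C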
T cruzi repl = T. cruzi replication inhibition | 300,000 tested, 1.4% active | T. cruzi beta-gal in NIH3T3, luminescence, 90 h | AID 1885 | inhibition, % (test concentration not listed);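 active = mean inhibition across valid replicates above about 55%, limit read from the data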;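 also: signal also drops with host cell toxicity which is not excluded here; higher percent means less beta-gal luminescence so fewer parasites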
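Material: NIH/3T3 host cells with β-galactosidase reporter T. cruzi; Input: 5,000 host fibroblasts per well; Medium: DMEM, 2% fetal bovine serum; Compound: 50 nL DMSO compound solution per well; Schedule: 3 h host attachment, then at least 90 h co-culture; Detection: luminescent β-galactosidase signal after 60 min lysis.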
Mdm2-MdmX inh = disrupts the human Mdm2-MdmX interaction | O15151+Q00987 | SaOS-2 split-luciferase Mdm2/MdmX complementation, luminescence | inhibition, % at 8 µM | 330,000 tested, 3% active | AID 485346;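 active = inhibition of at least 50% at 8 µM in the primary screen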
Target sequence (O15151 whole entry, looked up): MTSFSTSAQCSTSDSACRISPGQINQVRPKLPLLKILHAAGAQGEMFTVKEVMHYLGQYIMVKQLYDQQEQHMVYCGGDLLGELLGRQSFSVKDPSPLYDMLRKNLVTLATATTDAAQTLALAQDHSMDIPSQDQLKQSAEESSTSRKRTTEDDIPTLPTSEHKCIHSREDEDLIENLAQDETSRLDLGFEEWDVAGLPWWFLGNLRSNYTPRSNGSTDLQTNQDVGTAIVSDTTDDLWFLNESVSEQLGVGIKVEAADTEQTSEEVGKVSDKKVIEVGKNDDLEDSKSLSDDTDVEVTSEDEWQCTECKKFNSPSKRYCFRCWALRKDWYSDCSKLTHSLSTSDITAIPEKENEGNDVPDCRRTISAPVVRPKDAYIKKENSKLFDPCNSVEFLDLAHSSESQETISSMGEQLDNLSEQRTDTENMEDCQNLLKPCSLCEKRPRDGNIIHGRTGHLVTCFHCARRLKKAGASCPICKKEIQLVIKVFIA
Target sequence (Q00987 whole entry, looked up): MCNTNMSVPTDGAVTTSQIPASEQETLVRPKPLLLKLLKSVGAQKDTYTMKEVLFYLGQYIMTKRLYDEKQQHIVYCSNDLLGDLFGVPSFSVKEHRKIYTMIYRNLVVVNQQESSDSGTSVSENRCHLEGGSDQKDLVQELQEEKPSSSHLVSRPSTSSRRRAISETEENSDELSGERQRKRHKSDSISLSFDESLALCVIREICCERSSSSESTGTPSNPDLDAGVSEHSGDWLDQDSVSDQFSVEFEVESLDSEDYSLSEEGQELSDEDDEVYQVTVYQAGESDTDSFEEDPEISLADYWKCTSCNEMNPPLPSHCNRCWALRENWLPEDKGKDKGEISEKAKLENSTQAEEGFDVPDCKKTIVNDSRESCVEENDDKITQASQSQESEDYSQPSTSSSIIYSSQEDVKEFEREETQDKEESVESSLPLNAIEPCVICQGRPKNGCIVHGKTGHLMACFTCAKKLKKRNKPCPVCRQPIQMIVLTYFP
CSC inhib = blocks cancer stem cells; cancer stem cell-like cells viability, luminescence; inhibition, % at 7.5 µM; 300,000 tested, 1.1% active; in the data active = inhibition above about 75%; tested in HMLE shEcad cells
Hits are given with their value; . = inactive; / = no result shown.

SMILES | Beta apoptosis | SKKanGAS inh | Lmaj promast | T cruzi repl | Mdm2-MdmX inh | CSC inhib
O=C(NCCS(=O)(=O)N1CCN(Cc2ccccc2)CC1)c1ccccc1 | . | . | / | . | . | .
O=C(CSc1nnc(NC(=O)c2ccco2)s1)Nc1ccc2c(c1)OCCO2 | . | . | . | . | . | .
Cc1ccc(NCC(=O)N/N=C/c2ccc(C(=O)O)cc2)cc1 | . | . | / | . | . | /
CCc1ccc(C2C(C#N)=C(N)C(C#N)(C#N)C3=CCC(C(C)(C)C)CC32)cc1 (stereo unspecified) | . | 85 | 96 | . | . | .
Cc1ccc(NC(=O)CC(=O)Nc2ccc(C)c(C)c2)cc1C | . | . | / | . | . | /
CCN(CC)C1=CC(=[N+]2CCCC2)CC(C)(C)C1 | . | . | 99.7 | 63.6 | . | .
O=C(CN1CCC(c2nc3ccccc3s2)CC1)NCc1ccccc1 | . | . | 87 | 64 | . | .
COc1ccc(/C=N/NC(=O)C2(C)NC(C)(C)Cc3ccccc32)cc1 (stereo unspecified) | . | . | . | . | . | .
CCC(C)[C@H](NC(=O)Nc1cccc(Br)c1)C(=O)OC (stereo partly specified) | . | . | . | . | . | .
COC(=O)c1cn(CCC#N)nc1-c1ccc2ccccc2c1 | . | . | / | . | . | .
Cc1ccc(-n2nc3c(=O)n(CC(=O)NCCc4cccs4)nc(C)c3c2C)cc1 | . | . | / | . | . | .
Cc1cccc(OCCOCCN2CCOCC2)c1C | . | . | 88 | . | . | .
O=C(NCc1ccccn1)C1CCN(Cc2cccc(OCc3ccccc3)c2)CC1 | . | . | 100.1 | . | . | .
O=S(=O)(NCC(c1cccnc1)N1CCN(Cc2ccccc2)CC1)c1ccc(F)cc1 (stereo unspecified) | . | . | / | . | . | .
OCC1(CC2CCCCO2)CCN(C/C=C/c2ccccc2)CC1 (stereo unspecified) | . | . | 89 | . | . | .
Cc1c(/C=N/NC(=O)C(NC(=O)c2ccc3c(c2)OCO3)C(C)C)c2ccccc2n1C (stereo unspecified) | . | . | . | . | . | /
CC(=O)/C(N=Nc1cccc(C(F)(F)F)c1)=C(\C)O | . | . | . | . | . | .
Clc1cccc(-c2cc3nc4c(c(N5CCNCC5)n3n2)CCCC4)c1 | / | / | 100.5 | / | / | /
CNC(=S)N1N=C(c2ccc(C)cc2)CC1c1ccc(OC)c(OC)c1 (stereo unspecified) | . | . | . | . | . | .
COc1ccc(-c2[nH]n(-c3ccc([N+](=O)[O-])cc3)c(=O)c2C=NCc2ccncc2)cc1 | . | / | 99 | . | . | .
Cc1ccc(C(=O)C(C)N(C(=O)c2ccc(Cl)cc2Cl)N2C(=O)CCCC2=O)cc1 (stereo unspecified) | . | . | . | . | . | .
S=C(NCc1ccco1)N1CCN(C/C=C/c2ccccc2)CC1 | . | . | 77 | . | . | .
COc1ccc(-n2c(O)c(/C=N/NS(=O)(=O)c3cccc([N+](=O)[O-])c3)c3ccccc3c2=O)cc1OC | . | . | . | 62 | . | .
CC(C)NC(=S)NC(c1ccccc1)(c1ccccc1)c1ccccc1 | 112 | 81 | / | 55 | . | .
O=C(Cn1c(C(=O)NCC2CCCO2)cc2sccc21)c1ccccc1 (stereo unspecified) | . | . | . | / | . | .
SMILES | Beta apoptosis | SKKanGAS inh | Lmaj promast | T cruzi repl | Mdm2-MdmX inh | CSC inhib
O=C(/C=C/c1ccc([N+](=O)[O-])cc1)c1cccnc1 | . | . | 94.7 | . | . | .
Cc1ccc(NC(=O)N(Cc2ccco2)Cc2cc3cc(C)cc(C)c3nc2Cl)cc1 | / | . | . | 56 | / | /
Cc1c(C)c2c(OCC(=O)NC3CC3)cc3c(c2oc1=O)CCC(C)(C)O3 | . | . | / | . | . | .
Cc1ccc(C)c(OCCCCCn2ccnc2)c1 | . | . | 100 | 72 | . | .
CC(C)C(c1nnnn1Cc1ccccc1)N1CCN(Cc2ccc3c(c2)OCO3)CC1 (stereo unspecified) | . | . | 88.7 | . | . | .
O=C(COC(=O)c1ccc([N+](=O)[O-])s1)NC(=O)NCc1ccccc1 | . | . | 92.9 | . | . | .
OCC(O)C(O)C(O)C(O)c1nc2ccccc2[nH]1 (stereo unspecified) | . | . | . | . | . | .
Cc1cc(C(=O)COC(=O)c2ccc[nH]c2=O)c(C)n1-c1ccc(F)cc1 | . | . | 69.5 | . | . | .
COc1cccc(N2CCN(C(=O)CCCCCNc3nc(=S)[nH]c4ccccc34)CC2)c1 | . | . | 74 | . | . | .
COc1ccc(Nc2cc(C)nc(NCc3ccccc3)n2)cc1 | . | . | / | 60.7 | . | .
O=c1cnn(-c2ccc(Cl)cc2Cl)c(-c2ccccc2)c1 | / | . | 92 | . | . | .
Oc1ccc(Br)cc1-c1nc2cnccn2c1NC1CCCCC1 | . | . | 85 | . | . | .
Cc1cc(C)n(CC(=O)N2c3ccccc3Sc3ccc(C(F)(F)F)cc32)n1 | . | . | . | . | . | .
CSCCC(NC(=O)COc1ccccc1)C(=O)NCC1COc2ccccc2O1 (stereo unspecified) | . | . | / | . | . | /
COCCCNC(=S)N/N=C/c1ccc(O)cc1O | . | . | / | . | . | .
COc1ccc(C)cc1S(=O)(=O)N(CC(=O)NCc1ccc(Cl)cc1)Cc1ccccc1 | . | . | 99 | . | . | .
CC(C)NC(=S)N=Nc1c(O)[nH]c2ccc([N+](=O)[O-])cc12 | . | . | . | . | . | .
FC(F)(F)c1cccc(N2CCN(C(=S)NC3CCCCC3)CC2)c1 | . | . | 97 | . | . | .
COc1ccc(CN(C(=S)Nc2ccccc2)C2CC(=O)N(c3ccc(F)cc3)C2=O)cc1 (stereo unspecified) | . | . | 91 | . | . | .
CC(C)C(NC(=O)C12CC3CC(CC(C3)C1)C2)C(=O)N/N=C/C1=C(N2CCOCC2)C(=C\c2ccc([N+](=O)[O-])cc2)/CC1 (stereo unspecified) | . | . | 97.1 | . | . | .
CN(C)c1cccc(NC2=CC(=[N+]3CCOCC3)CC(C)(C)C2)c1 | . | . | . | . | . | .
CC(=O)c1cccc(CN2CCN(Cc3ccc(C)cc3)C(CCO)C2)c1 (stereo unspecified) | . | . | 79.3 | . | . | .
O=C(COc1ccc(S(=O)(=O)NC2CCCCC2)cc1Cl)NCC1CCCO1 (stereo unspecified) | . | . | . | . | . | .
Nc1cc(Cl)ccc1C(=O)OCC(=O)NC1CCCCCCC1 | . | / | / | / | . | .
Cc1ccc(C)c(N2CCN(S(=O)(=O)c3cc4c(cc3Cl)NC(=O)CO4)CC2)c1 | . | . | / | . | . | .
SMILES | Beta apoptosis | SKKanGAS inh | Lmaj promast | T cruzi repl | Mdm2-MdmX inh | CSC inhib
CCOc1ccc2ncc(S(=O)(=O)c3ccccc3)c(N3CCN(c4ccccc4)CC3)c2c1 | . | . | / | . | . | .
O=C(CCCCn1c(=O)c2ccccc2n(CC(=O)NC2CCCC2)c1=O)NCc1ccco1 | . | . | . | . | . | .
Cc1ccc2nc(N(CCCN(C)C)C(=O)CN3C(=O)c4ccccc4C3=O)sc2c1 | . | . | . | 61 | . | .
CCn1cc(C(=O)N(C)c2ccccc2F)c2cc(OC)c(OC)cc2c1=O | . | . | / | . | . | .
Cc1cc(C(=O)COC(=O)Cc2n[nH]c(=O)c3ccccc23)c(C)n1-c1ccc2c(c1)OCCO2 | . | . | . | 69 | . | .
Cc1cc(NC(=O)C(C)SCC(=O)N(C)CC(=O)Nc2ccccc2Br)no1 (stereo unspecified) | . | . | / | . | . | .
NC(=O)CC(NC(=O)c1cccc(Br)c1)c1ccc(NC2CCCCCCCCCCC2)c([N+](=O)[O-])c1 (stereo unspecified) | . | . | / | . | . | .
CC(C)(C)C(=O)Nc1ccc(C(=O)N/N=C/c2ccccc2OC(=O)c2ccc(Cl)cc2)cc1 | 103 | . | 55 | . | . | .
NS(=O)(=O)c1ccc(-c2ccc(/C=C3\SC(=S)N(C4CCS(=O)(=O)C4)C3=O)o2)cc1 (stereo unspecified) | . | 73 | / | . | . | .
